In ChEMBL document CHEMBL1148785, “Second generation tetrahydroquinoline-based protein farnesyltransferase inhibitors as antimalarials” (J Med Chem, 2007):

How the values were obtained:
Plasmodium falciparum [1] = test: Inhibition of Plasmodium falciparum protein farnesyltransferase at 5 nM by scintillation proximity assay
Plasmodium falciparum [2] = test: Inhibition of Plasmodium falciparum protein farnesyltransferase at 50 nM by scintillation proximity assay
Plasmodium falciparum [3] = test: Antimalarial activity against Plasmodium falciparum K1; assay type: functional; conditions: Plasmodium falciparum, K1; read-out: ED50 (the source's name)
Outline: (§1)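 Asynchronous culture in type A+ erythrocytes at 0.5% parasitemia and 0.5% hematocrit, grown in RPMI-1640 with 20% heat-inactivated human A+ plasma. Compound was serially diluted from a top final 5 µM, with DMSO vehicle as 100% growth. Plates ran 48 h at 37 °C under 5% CO2/5% O2/90% N2, then [3H]-hypoxanthine (0.3 µCi) for 24 h. Filter-harvested counts were corrected for the uninfected-RBC background. ED50 by linear regression; duplicates averaged.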

Plasmodium falciparum [4] = test: Antimalarial activity against Plasmodium falciparum 3D7; assay type: functional; conditions: Plasmodium falciparum, 3D7; read-out: ED50 (the source's name); outline: as §1
Plasmodium falciparum [5] = test: Inhibition of Plasmodium falciparum protein farnesyltransferase at 0.5 nM by scintillation proximity assay

Row | Compound | inhibition (Plasmodium falciparum [1]) [%] | inhibition (Plasmodium falciparum [2]) [%] | EC50 (Plasmodium falciparum [3]) [nM] | EC50 (Plasmodium falciparum [4]) [nM] | inhibition (Plasmodium falciparum [5]) [%]
1 | Cn1cnc(S(=O)(=O)N(Cc2ccc3c(c2)OCCS3(=O)=O)C2Cc3cc(C#N)ccc3N(Cc3cncn3C)C2)c1 (stereo not given) | 99 | 99 | < 20 | 20 | 66
2 | Cn1cncc1CN1CC(N(CC(=O)NC(C)(C)C)S(=O)(=O)CCN)Cc2cc(C#N)ccc21 (stereo not given) | 10 | 11 | > 5000 | > 5000 | 5
3 | Cc1oncc1CN(C1Cc2cc(-c3ccccc3)ccc2N(Cc2cn(C)cn2)C1)S(=O)(=O)c1cn(C)cn1 (stereo not given) | 26 | 79 | 3700 | 3000 | 0
4 | Cn1cnc(CN2CC(N(CC(=O)NC(C)(C)C)S(=O)(=O)c3ccccn3)Cc3cc(-c4ccccc4)ccc32)c1 (stereo not given) | 6 | 11 | 3000 | > 5000 | 6
5 | CCCS(=O)(=O)N(CC1CCN(C(=O)OC)CC1)C1Cc2cc(C#N)ccc2N(Cc2cncn2C)C1 (stereo not given) | 22 | 55 | 1800 | 1100 | 1
6 | COC(=O)N1CCC(CN(C2Cc3cc(C#N)ccc3N(Cc3cncn3C)C2)S(=O)(=O)c2ccccc2Cl)CC1 (stereo not given) | 80 | 97 | 70 | 55 | 24
7 | Cn1cnc(S(=O)(=O)N(CCCCON2C(=O)c3ccccc3C2=O)C2Cc3cc(C#N)ccc3N(Cc3cncn3C)C2)c1 (stereo not given) | 96 | 99 | 100 | 140 | 57
8 | C/C=C/C=C\C=C\CN(C1Cc2cc(C#N)ccc2N(Cc2cncn2C)C1)S(=O)(=O)c1ccccn1 (stereo not given) | 87 | 98 | 700 | 700 | 32
9 | COc1ccc(S(=O)(=O)N(Cc2ccc(S(C)(=O)=O)cc2)C2Cc3cc(C#N)ccc3N(Cc3cncn3C)C2)cc1 (stereo not given) | 83 | 97 | 340 | 185 | 17
10 | Cn1cncc1CN1CC(N(CCN)S(=O)(=O)c2ccccn2)Cc2cc(C#N)ccc21 (stereo not given) | 11 | 65 | > 5000 | 2700 | 6
11 | COC(=O)N1CCC(CN(C2Cc3cc(C#N)ccc3N(Cc3cncn3C)C2)S(=O)(=O)CS(C)(=O)=O)CC1 (stereo not given) | 0 | 15 | > 5000 | > 5000 | 0
12 | Cn1cncc1CN1CC(N(CC2CCN(C(=O)Nc3ccc(Br)cc3)CC2)S(=O)(=O)c2ccccn2)Cc2cc(C#N)ccc21 (stereo not given) | 0 | 38 | 2800 | 3000 | 0
13 | CC(C)S(=O)(=O)N1CCC(CN(C2Cc3cc(C#N)ccc3N(Cc3cncn3C)C2)S(=O)(=O)c2ccccn2)CC1 (stereo not given) | 17 | 96 | 55 | 75 | 89
14 | COC(=O)N1CCC(CN(C2Cc3cc(C#N)ccc3N(Cc3cncn3C)C2)S(=O)(=O)c2cccc3cccnc23)CC1 (stereo not given) | 80 | 95 | 400 | 260 | 24
15 | Cn1cncc1CN1CC(N(Cc2ccc(S(C)(=O)=O)cc2)S(=O)(=O)c2ccc3c(c2)OCCCO3)Cc2cc(C#N)ccc21 (stereo not given) | 78 | 97 | 3500 | 2100 | 10
16 | COC(=O)N1CCC(CN(C2Cc3cc(C#N)ccc3N(Cc3cncn3C)C2)S(=O)(=O)c2ncn(C)c2C)CC1 (stereo not given) | 97 | 100 | < 20 | 35 | 49

Row | Compound | inhibition (Plasmodium falciparum [1]) [%] | inhibition (Plasmodium falciparum [2]) [%] | EC50 (Plasmodium falciparum [3]) [nM] | EC50 (Plasmodium falciparum [4]) [nM] | inhibition (Plasmodium falciparum [5]) [%]
17 | Cn1cnc(S(=O)(=O)N(CCCCCC(N)=O)C2Cc3cc(C#N)ccc3N(Cc3cncn3C)C2)c1 (stereo not given) | 87 | 98 | 73 | 150 | 31
18 | Cn1cnc(CN2CC(N(Cc3ccccc3)S(=O)(=O)c3cn(C)cn3)Cc3cc(-c4ccccc4)ccc32)c1 (stereo not given) | 90 | 99 | 380 | 450 | 9
19 | Cc1nc(C)c(S(=O)(=O)N(CC(=O)NC(C)(C)C)C2Cc3cc(C#N)ccc3N(Cc3cncn3C)C2)s1 (stereo not given) | 3 | 0 | > 5000 | > 5000 | 2
20 | Cn1cnc(S(=O)(=O)N(CCc2cccs2)C2Cc3cc(C#N)ccc3N(Cc3cncn3C)C2)c1 (stereo not given) | 86 | 100 | 8.5 | 21 | 26
21 | Cn1cncc1CN1CC(N(CCOc2cccc3c2OCCO3)S(=O)(=O)c2ccccn2)Cc2cc(C#N)ccc21 (stereo not given) | 41 | 88 | 1450 | 810 | 10
22 | CN(C)CCN(C1Cc2cc(C#N)ccc2N(Cc2cncn2C)C1)S(=O)(=O)c1cn(C)cn1 (stereo not given) | 15 | 64 | 3100 | 2700 | 0
23 | Cn1cnc(S(=O)(=O)N(Cc2ccc(C(F)(F)F)o2)C2Cc3cc(C#N)ccc3N(Cc3cncn3C)C2)c1 (stereo not given) | 96 | 97 | 75 | 78 | 54
24 | Cc1c(S(=O)(=O)N(Cc2ccc(S(C)(=O)=O)cc2)C2Cc3cc(C#N)ccc3N(Cc3cncn3C)C2)ncn1C (stereo not given) | 70 | 92 | 450 | 320 | 23
25 | Cn1cncc1CN1CC(N(CC2CCN(C(=O)c3cccs3)CC2)S(=O)(=O)c2ccccn2)Cc2cc(C#N)ccc21 (stereo not given) | 35 | 99 | 81 | 70 | 87
26 | COC(=O)NCCN(C1Cc2cc(C#N)ccc2N(Cc2cncn2C)C1)S(=O)(=O)c1ccccn1 (stereo not given) | 47 | 90 | 400 | 510 | 14
27 | Cn1cnc(S(=O)(=O)N(Cc2ccc(F)cc2)C2Cc3cc(C#N)ccc3N(Cc3cncn3C)C2)c1 (stereo not given) | 93 | 99 | 100 | 40 | 50
28 | Cn1cnc(CN2CC(NS(=O)(=O)c3ccccn3)Cc3cc(-c4ccccc4)ccc32)c1 (stereo not given) | 14 | 19 | > 5000 | > 5000 | 11
29 | Cn1cncc1CN1CC(N(Cc2ccccc2F)S(C)(=O)=O)Cc2cc(C#N)ccc21 (stereo not given) | 7 | 51 | > 5000 | 600 | 0
30 | CSCCC(=O)N(Cc1ccccc1F)C1Cc2cc(C#N)ccc2N(Cc2cncn2C)C1 (stereo not given) | 9 | 52 | 450 | 270 | 0
31 | Cc1cc(=O)n(CCCCN(C2Cc3cc(C#N)ccc3N(Cc3cncn3C)C2)S(=O)(=O)c2ccccn2)c(=O)n1C (stereo not given) | 51 | 90 | 200 | 350 | 0
32 | COc1ccc(S(=O)(=O)N(Cc2ccccc2F)C2Cc3cc(C#N)ccc3N(Cc3cncn3C)C2)cc1 (stereo not given) | 22 | 66 | 1000 | 900 | 13
